Screens (PubChem)
An excerpt weighted towards active compounds, which were near 1.8% of everything screened.
GSTO1 inh = blocks human GSTO1 in RBBP9 counter-screen. P78417. recombinant GSTO1, activity-based probe fluorescence polarization. inhibition, % at 5.96 µM. 1.1% of 300,000 active;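 active = inhibition above the campaign mean inhibition plus 3 SD, cut at about 35% in these data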;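 also: 0% = GSTO1-1 with DMSO and 100% = wells lacking GSTO1-1 enzyme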
proCasp7 act = counter-screen for procaspase-3 activators: activators of human procaspase-7 | P55210 | recombinant procaspase-7, Ac-DEVD-pNA absorbance 405 nm; D23A/D198A/D206A triple mutant, cannot self-cleave; scale: DMSO 0, 5 µM enzyme 100 | activation, % at 8.5 µM | 0.093% of 330,000 active | AID 463210;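 active = percent activation above the screen-wide mean plus 3 SD, cut at about 25% in these data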
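System: Procaspase-7 triple mutant (PC-7 D3A); measure: % activation from two-timepoint absorbance difference, scaled to controls; times: 1 h compound preincubation, 2 h substrate cleavage, 25 °C; also added: Ac-DEVD-pNA substrate, 400 µM as added; measured by: Epi-absorbance of released pNA at 405 nm, two timepoints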
Apaf-1 inh = inhibitors of human Apaf-1 apoptosome; O14727; reconstituted apoptosome caspase-3 activity, DEVD-Rh110 fluorescence; inhibition, % at 20 µM; 0.71% of 330,000 active; AID 489030; active = inhibition of at least 40% at 20 µM;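 also: plate controls were DMSO wells for no effect and DEVD-CHO caspase inhibitor wells for full effect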
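Material: reconstituted apoptosome with Apaf-1, cytochrome c, caspase-9, procaspase-3, dATP. Technique: Rh110 fluorescence intensity. Buffer or medium: pH 7.5 Hepes buffer with CHAPS, BSA, DTT. Times: 30 min plus 50 min, RT.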
ZTA DNA inh = ZTA (EBV) inhibition in EBNA-1 counter-screen. P03206. ZTA-DNA binding, fluorescence polarization. inhibition, % at 11 µM. 0.15% of 320,000 active. AID 2234; in the data active = inhibition above about 33%
procasp3 activ = activates human procaspase-3; P42574; recombinant procaspase-3 D3A, Ac-DEVD-pNA absorbance 405 nm; activation, % at 8.5 µM; 0.11% of 330,000 active;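 active = activation above the mean of all tested compounds plus 3 SD, cut at about 21% in these data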;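 also: 0% = DMSO alone and 100% = DMSO wells spiked with extra 5 µM PC-3 D3A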
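Assay system: Procaspase-3 D3A mutant, all three cleavage aspartates alanine. Buffer or medium: Zinc-free HEPES saline buffer with Triton X-100. Times: 1 h compound preincubation, 2 h substrate hydrolysis at 25 °C. Measured by: 405 nm absorbance of p-nitroaniline, reads at 0 and 120 min. Read-out basis: percent activation relative to control range. Replicates: singlicate.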
EBNA-1 inh = blocks EBNA-1 binding to DNA. EBNA-1 DNA binding, fluorescence polarization. inhibition, % at 14.8 µM. 0.34% of 300,000 active; in the data active = inhibition above about 28%
EBNA-1 inh conf = EBNA-1 (EBV) inhibition, confirmation; inhibition, % at 14.8 µM; shares compounds with EBNA-1 inh; Recombinant EBNA-1 DBD, Cy5-DNA fluorescence polarization; 35% of 830 active;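 active = mean inhibition across replicates above a set limit taken from the earlier primary screen, cut at about 28% in these data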;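 also: plate controls were EBNA-1 protein with DMSO for no effect and wells lacking EBNA-1 for full effect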
ZTA counter trip = counter-screen for EBNA-1 inhibitors: Epstein-Barr virus ZTA inhibitors, triplicate. shares compounds with EBNA-1 inh. Zta-ZRE DNA binding, Cy5 fluorescence polarization. inhibition, % at 11.1 µM. 830 tested, under 10 active;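 active = mean inhibition over triplicates above a set limit taken from the primary EBNA-1 screen, cut at about 37% in these data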;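 also: purified full length Zta protein with Cy5 labeled ZRE DNA probe; 0% = Zta with DMSO and 100% = wells lacking Zta protein; inhibitors lower polarization by freeing the labeled DNA probe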
* = called active by the depositor; x = no result shown; + = active, no number.

SMILES	GSTO1 inh	proCasp7 act	Apaf-1 inh	ZTA DNA inh	procasp3 activ	EBNA-1 inh	EBNA-1 inh conf	ZTA counter trip
Cc1ccc(N(C(=O)CCCC(=O)Nc2ccccn2)C(C(=O)NC2CCCC2)c2ccc(O)cc2)cc1C (configuration not stated)	-6	-1	12	18	1	6	x	x
CC(C)C(NC(=O)CCNC(=O)c1ccccc1Cl)c1nc2ccccc2[nH]1 (configuration not stated)	x	7	4	3	-2	x	x	x
CC(=O)c1ccc(N2Cc3ccccc3/C2=N\C(=O)Nc2ccccc2)cc1	-3	1	10	-10	-3	-13	x	x
COc1ccc(-n2nnnc2SCC(=O)c2ccc3c(c2)OCCO3)cc1	0	-2	3	-7	-5	28*	25	15
COC(=O)c1ccc(Nc2cc(C)nc(-c3ccccc3O)n2)cc1	0	-7	-2	-3	-5	29*	0	-4
COC(=O)c1ccc(N=CC2=C(O)CC(c3ccccc3)CC2=O)cc1 (configuration not stated)	7	-4	0	-16	3	-3	x	x
CCOC(=O)c1c(C)[nH]c(C(=O)COC(=O)CCS(=O)(=O)c2ccc(C)cc2)c1C	6	5	13	1	0	39*	29*	6
COc1cccc(C(=O)N/N=C/c2ccc(OC3CSC3)cc2)c1	-6	-2	7	-18	-6	0	x	x
COc1cc2[nH]c(=O)n(Cc3ccccc3Cl)c(=O)c2cc1OC	3	7	3	-7	-3	39*	22	3
COc1ccc(C(=O)OCC(=O)NCC2CCCCC2)c(OC)c1	x	x	8	x	x	x	x	x
COC(=O)c1c(NC(=O)c2ccccc2)sc2c1CC(C)(C)OC2	2	-6	3	13	3	32*	2	0
COc1ccccc1C(=O)Nc1nnc(-c2ccc(F)cc2)s1	5	13	-1	3	4	+	4	1
CC1(c2ccc3c(c2)OCCO3)NC(=O)N(CC(=O)Nc2ccccc2F)C1=O (configuration not stated)	x	x	5	x	x	x	x	x
O=C(Cn1nnc(-c2ccccc2NC(=O)c2cccs2)n1)Nc1ccccc1	-23	6	3	3	1	28*	47*	2
CCOC(=O)c1ccc(N=Nc2c(C)[nH]n(-c3ccccc3)c2=O)cc1	3	-8	6	-12	6	-4	x	x
CN(C)c1ccc(C2Nc3cccc4cccc(c34)N2)cc1	20	-7	18	-6	-5	-9	x	x
CSc1cccc(NC(=O)NCc2cccc(CNC(=O)Nc3cccc(SC)c3)c2)c1	-19	0	-5	7	-2	34*	41*	3
CC1=Nc2nc(N3CCCCCC3)c(C#N)c3c4c(nc(c23)N1)N(c1ccc2ccccc2c1)C(=O)C4	22	6	23	-3	10	4	x	x
O=C(NC1CCCC1)C(c1ccncc1)N(CC1CCCO1)C(=O)Cn1nnc(-c2cccs2)n1 (configuration not stated)	5	-5	15	9	4	-3	x	x
O=C(NC(=S)Nc1ccc(S(=O)(=O)N2CCCCCC2)cc1)c1cccs1	-1	7	1	-13	1	85*	66*	18
COc1ccc(-c2csc(N3C(=N)SCC3=O)n2)cc1	12	12	-12	3	3	44*	16	-1
CCN(c1cccc(C)c1)S(=O)(=O)c1ccc2c(c1)oc(=O)n2C	3	7	5	2	3	12	x	x
C#CCOCCOCCOCCNc1nc(N2CCOCC2)nc(N2CCN(C(=O)CCCCCCCCCCNC(=O)[C@H](CO)n3cc(CCCSC)nn3)CC2)n1	14	-3	25	3	4	5	x	x
CC1CCN(S(=O)(=O)c2ccc(NC(=O)Cn3nnc(-c4ccccc4)n3)cc2)CC1	-25	11	3	19	5	30*	5	-15
Cc1cccc(C)c1NS(=O)(=O)c1ccc2c(c1)C(=O)c1ccccc1C2=O	-1	3	12	20	13	10	x	x
SMILES	GSTO1 inh	proCasp7 act	Apaf-1 inh	ZTA DNA inh	procasp3 activ	EBNA-1 inh	EBNA-1 inh conf	ZTA counter trip
COc1cc(S(=O)(=O)NCc2ccc3c(c2)OCO3)ccc1F	-2	3	1	3	4	-3	x	x
CCN(CC(=O)Nc1ccc(Br)cc1)C(=O)c1nc2nc(C)cc(C)n2n1	x	6	-4	6	8	x	x	x
COc1cc(C(=O)Nc2cccc(-c3nc4cc(C)ccc4o3)c2C)cc(OC)c1OC	-5	1	-1	7	14	37*	25	5
CCN1C(=NCCCOC(C)C)N[C@@H](CCc2ccccc2)[C@H](C(=O)NCCCOC(C)C)[C@H]1C	x	-9	26	x	-1	x	x	x
COc1ccc(N2CCN(S(=O)(=O)c3ccc(C(=O)NCc4ccco4)cc3)CC2)cc1	0	0	-4	-12	-10	38*	27	3
COc1ccc(CNC(=O)C(C)n2ccc3cc(S(=O)(=O)N4CCCCCC4)ccc32)cc1 (configuration not stated)	-6	-2	5	1	4	-7	x	x
O=C(NNC(=O)c1ccc(NC(=O)c2ccccc2)cc1)c1ccc(F)cc1	0	12	0	5	-3	67*	103*	4
COc1ccccc1NS(=O)(=O)c1cc(NC(=O)CCC(=O)c2cccs2)ccc1Cl	-16	-1	11	10	5	-3	x	x
O=C(N/N=C/c1ccc(O)cc1)c1nc(-c2ccccc2)n(-c2ccccc2)n1	0	-1	8	1	-2	31*	31*	-5
Cc1c(NC(=O)COC(=O)c2cc(-c3ccc(-c4ccccc4)cc3)nc3ccccc23)c(=O)n(-c2ccccc2)n1C	-18	-24	x	18	-42	31*	16	-1
COc1ccc(C(=O)Nc2ccc3c(c2)C(=O)NC3=O)cc1	-6	3	2	10	4	33*	26	5
CC(C)c1nnc(NC(=O)CCC(=O)Nc2ccc(F)cc2)s1	4	-8	2	-5	-6	10	x	x
CCOC(=O)N1CCc2c(sc(NC(=O)C3COc4ccccc4O3)c2C(N)=O)C1 (configuration not stated)	-1	5	15	13	-1	29*	56*	7
Cc1cnc(C(=O)N2CCN(S(=O)(=O)c3ccc(F)c(F)c3F)CC2)cn1	x	12	9	x	12	x	x	x
CCCN1Cc2cccc(C(=O)Nc3ccc(-c4nc5ccccc5[nH]4)cc3)c2C1=O	-2	9	-12	-6	12	58*	51*	3
O=C(Nc1ccc(Cl)c(Cl)c1)C1CCN(C(=O)c2ccco2)CC1	2	-4	20	-2	3	7	x	x
Cc1ccc(NC(=O)NCc2ccc3c(c2)OCO3)cc1C	-3	1	-10	6	-7	30*	-2	6
